The values below come from ChEMBL document CHEMBL1149742, “Displacement activity of bisbenzylisoquinoline alkaloids at striatal 3H-SCH 23390 and 3H-raclopride binding sites” (J Nat Prod, 1992).

One assay addresses D(1A) dopamine receptor (Rattus norvegicus, UniProt P18901). The experiment in a line: Displacement of [3H]SCH23390 from dopamine D1 receptor in Wistar rat striatal membrane by liquid scintillation counting. The format is cell membranes, Striatum. An outline of the steps:
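Striata from male Wistar rats (200–250 g) homogenized in 50 mM Tris-HCl pH 7.4, centrifuged twice at 20,000 g, resuspended in Tris-Mg buffer (5 mM MgSO4, 0.5 mM EDTA, 0.02% ascorbic acid). 100 µg protein incubated 1 h at 25° with 0.25 nM [3H]SCH 23390 (final), compounds at 6 or 11 concentrations 10^-9–10^-4 M. Nonspecific binding with 30 µM SK&F 38393. GF/B filtration. IC50 with 95% confidence limits by Litchfield–Wilcoxon, 4–8 determinations per concentration.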
(In general: In a radioligand displacement assay an active substance lowers the binding of a labelled ligand.)

The target of a further assay is D(2) dopamine receptor (Rattus norvegicus, UniProt P61169). The experiment in a line: Displacement of [3H]raclopride from dopamine D2 receptor in Wistar rat striatal membrane by liquid scintillation counting. The format is cell membranes, Striatum. The gist of the method:
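Male Wistar rat (200–250 g) striatal membranes, centrifuged four times at 20,000 g, resuspended in Tris-ions buffer (120 mM NaCl, 5 mM KCl, 1 mM CaCl2, 1 mM MgCl2, 0.1% ascorbic acid, pH 7.4). 200 µg protein incubated 1 h at 25° with 0.5 nM [3H]raclopride (final), compounds at 6 or 11 concentrations 10^-9–10^-4 M. Nonspecific binding with 50 µM apomorphine. GF/B filtration. IC50 by Litchfield–Wilcoxon, 4–8 determinations per concentration.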

The species named for the next assay is Rattus norvegicus. The experiment in a line: Selectivity ratio of IC50 for dopamine D1 receptor in Wistar rat striatal membrane to IC50 for dopamine D2 receptor in Wistar rat striatal membrane. The format is cell membranes.

Sequence of D(2) dopamine receptor (P61169 whole entry): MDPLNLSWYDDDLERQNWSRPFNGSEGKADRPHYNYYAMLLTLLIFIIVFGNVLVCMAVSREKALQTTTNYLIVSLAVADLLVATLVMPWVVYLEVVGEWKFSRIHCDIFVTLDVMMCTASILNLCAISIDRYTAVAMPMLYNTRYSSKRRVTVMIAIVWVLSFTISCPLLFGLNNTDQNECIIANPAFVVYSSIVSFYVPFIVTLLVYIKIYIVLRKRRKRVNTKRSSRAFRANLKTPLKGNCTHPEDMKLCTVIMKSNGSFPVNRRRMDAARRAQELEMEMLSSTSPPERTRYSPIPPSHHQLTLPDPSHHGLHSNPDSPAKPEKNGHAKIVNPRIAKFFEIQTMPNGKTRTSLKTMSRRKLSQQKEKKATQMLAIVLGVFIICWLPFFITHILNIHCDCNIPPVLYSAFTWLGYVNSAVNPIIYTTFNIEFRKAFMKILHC
Sequence of D(1A) dopamine receptor (P18901 whole entry): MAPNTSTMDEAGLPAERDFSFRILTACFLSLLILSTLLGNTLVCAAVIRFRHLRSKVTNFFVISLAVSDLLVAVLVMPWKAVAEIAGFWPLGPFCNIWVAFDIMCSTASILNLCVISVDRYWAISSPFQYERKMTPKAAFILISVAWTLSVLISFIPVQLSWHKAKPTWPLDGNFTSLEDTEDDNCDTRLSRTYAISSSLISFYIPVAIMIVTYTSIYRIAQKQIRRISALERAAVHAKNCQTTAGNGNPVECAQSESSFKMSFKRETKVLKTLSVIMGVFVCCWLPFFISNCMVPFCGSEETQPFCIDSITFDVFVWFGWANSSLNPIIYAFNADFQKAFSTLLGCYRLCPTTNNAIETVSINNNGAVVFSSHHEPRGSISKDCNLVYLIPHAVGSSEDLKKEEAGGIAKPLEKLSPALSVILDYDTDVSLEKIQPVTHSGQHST

What is called IC50 is the concentration needed to halve the response being measured. Read a low IC50 as greater potency. For `COc1ccc2cc1Oc1ccc(cc1)C[C@H]1c3c(cc(OC)c(OC)c3Oc3cc4c(cc3OC)CCN(C)[C@@H]4C2)CCN1C`, the half-maximal inhibitory concentration (IC50) amounted to 39.1 µM on D(1A) dopamine receptor and 28.4 µM on D(2) dopamine receptor. Besides, in the assay filed under Rattus norvegicus, the Ratio IC50 was 1.4.
Taken in the same sequence, the figures for `COc1cc2c(cc1O)[C@@H](Cc1ccc(OC)c(Oc3ccc(C[C@H]4c5cc(O)c(OC)cc5CCN4C)cc3)c1)N(C)CC2` were 5.6 µM, 0.027 µM and 207.
For `COc1cc2c(cc1O)[C@@H](Cc1ccc(O)c(Oc3ccc(C[C@H]4c5cc(O)c(OC)cc5CCN4C)cc3)c1)N(C)CC2`, the half-inhibitory concentration (IC50) on D(1A) dopamine receptor worked out at 1.04 µM; on D(2) dopamine receptor, 0.3 µM. Moreover, in the assay listed under Rattus norvegicus, the Ratio IC50 was 3.5.
On the same counts, the results for `COc1ccc(C[C@H]2c3c(cc(OC)c4c3Oc3cc5c(cc3O4)CCN(C)C5=O)CCN2C)cc1-c1cc(C=O)ccc1O` are greater than 100 µM, 81.6 µM and greater than 1.2.
Taken in the same sequence, the figures for `COc1cc2c3cc1Oc1c(O)c(OC)cc4c1[C@H](Cc1ccc(OC)c(c1)-c1cc(ccc1O)C(=O)[C@H]3N(C)CC2)N(C)CC4` were 11.1 µM, 2.76 µM and 4.
On the same counts, the results for `COc1cc2c(cc1Oc1c(O)c(OC)cc3c1[C@H](Cc1ccc(OC)c(-c4cc(C=O)ccc4O)c1)N(C)CC3)C(=O)N(C)CC2` are greater than 30 µM, 10 µM and greater than 3.
As for `COc1cc2c(cc1OC)[C@@H](Cc1ccc(OC)c(Oc3ccc(C[C@H]4NCCc5cc(OC)c(OC)cc54)cc3)c1)N(C)CC2`, the IC50 on D(1A) dopamine receptor and at D(2) dopamine receptor was greater than 100 µM in each case.
Turning to `COc1cc2c(cc1OC)[C@@H](Cc1ccc(Oc3cc(C[C@@H]4c5cc(OC)c(OC)cc5CCN4C)ccc3OC)cc1)N(C)CC2`, the IC50 on D(1A) dopamine receptor and on D(2) dopamine receptor was greater than 100 µM in each case.
As for `COc1cc2c3cc1Oc1c(O)c(OC)cc4c1[C@H](Cc1ccc(OC)c(c1)-c1cc(ccc1O)C[C@H]3N(C)CC2)N(C)CC4`, the IC50 was greater than 100 µM at D(1A) dopamine receptor and 3.18 µM on D(2) dopamine receptor. In the assay listed under Rattus norvegicus, the Ratio IC50 stood at 31.4.
On to `COc1ccc2cc1Oc1ccc(cc1)C[C@@H]1c3c(cc(OC)c(O)c3Oc3cc4c(cc3OC)CCN(C)[C@H]4C2)CCN1C` (racemic), for which the results for the IC50 on D(1A) dopamine receptor and at D(2) dopamine receptor were 15.4 µM and 66.4 µM, respectively. In the assay listed under Rattus norvegicus, the Ratio IC50 turned out to be 0.2.
Taken in the same sequence, the figures for `COc1ccc2cc1Oc1ccc(cc1)C[C@H]1c3cc(c(OC)cc3CCN1C)Oc1c(OC)c(OC)cc3c1[C@@H](C2)N(C)CC3` were 33.3 µM, 0.67 µM and 49.6.
For `COc1ccc(C=O)cc1Oc1ccc(C[C@H]2c3c(cc(OC)c(OC)c3Oc3cc4c(cc3OC)CCN(C)C4=O)CCN2C)cc1`, the IC50 on D(1A) dopamine receptor and at D(2) dopamine receptor was greater than 30 µM in each case.
With `COc1cc2c3cc1Oc1c(O)c(OC)cc4c1[C@@H](C(=O)c1ccc(O)c(c1)-c1cc(ccc1OC)C[C@H]3N(C)CC2)N(C)CC4`, the IC50 on D(1A) dopamine receptor was 90.2 µM; at D(2) dopamine receptor it was 16.2 µM. The Ratio IC50 in the assay listed under Rattus norvegicus turned out to be 5.6.
Taken in the same sequence, the figures for `COc1cc2c(cc1OC)[C@@H](Cc1ccc(Oc3cc(C[C@H]4c5cc(OC)c(OC)cc5CCN4C)ccc3OC)cc1)N(C)CC2` were 5.64 µM, 1.45 µM and 3.9.
